Measurements from article PMC5114172 (Journal of applied toxicology : JAT, 2016).

How the values were obtained:
[1] = system: monocyte-depleted PBMCs; assay: IL-1β secretion assay; assay type: cell-based, human; conditions: MD-PBMCs; for Interleukin 1 beta secreted: donor F166, 6 day; for fold increase in IL-1β secretion: third common donor (F152), 24 h
How it was run: (§1)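 NK cells, MD-PBMCs, PBMCs or granulocytes (1.5 million/mL) or PBMC+granulocytes (0.75 million/mL each), per donor, exposed 24 h, 48 h or 6 days to 0.05–5 μM test compound diluted from DMSO stock, with DMSO controls. Supernatants kept at −70 °C. IL-1β by sandwich ELISA: HRP detection antibody, acid-stopped substrate, A450 against standards. Detection limit 3 pg/mL; triplicates; ANOVA then t test versus control, p<0.05.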

[2] = system: PBMCs; assay: IL-1β secretion assay; assay type: cell-based, human
How it was run: as §1

CCC[CH2][Sn][CH2]CCC [DBT, Dibutyltin]
Interleukin 1 beta secreted ([1]; 0.25 μM DBT): 2424 ± 95 pg/mL | Interleukin 1 beta secreted ([1]; 0.5 μM DBT): 2118 ± 698 pg/mL | fold increase in IL-1β secretion ([1]; 50 nM DBT): 2.1 fold | fold increase in IL-1β secretion ([1]; 100 nM DBT): 1.4 fold | average of the maximum fold increase in IL-β secretion ([2]; 24 h, across donors): 3.2 fold | Interleukin 1 beta secreted ([2]; donor F148, 24 h, 0.05 μM DBT): 120.533 ± 8.211 ng/mL | Interleukin 1 beta secreted ([2]; donor F148, 24 h, 0.1 μM DBT): 107.467 ± 4.636 ng/mL | Interleukin 1 beta secreted ([2]; donor F148, 24 h, 0.25 μM DBT): 137.333 ± 3.926 ng/mL | Interleukin 1 beta secreted ([2]; donor F148, 24 h, 0.5 μM DBT): 32.4 ± 1.833 ng/mL | Interleukin 1 beta secreted ([2]; donor F148, 24 h, 1 μM DBT): 11.6 ± 11.085 ng/mL | Interleukin 1 beta secreted ([2]; donor F148, 24 h, 2.5 μM DBT): 12.133 ± 0.462 ng/mL | Interleukin 1 beta secreted ([2]; donor F148, 24 h, 5 μM DBT): 11.867 ± 0.924 ng/mL | Interleukin 1 beta secreted ([2]; donor F148, 48 h, 0.05 μM DBT): 15851 ± 836 ng/mL | Interleukin 1 beta secreted ([2]; donor F148, 48 h, 0.1 μM DBT): 17620 ± 257 ng/mL | Interleukin 1 beta secreted ([2]; donor F148, 48 h, 0.25 μM DBT): 18728 ± 597 ng/mL | Interleukin 1 beta secreted ([2]; donor F148, 48 h, 0.5 μM DBT): 5493 ± 409 ng/mL | Interleukin 1 beta secreted ([2]; donor F148, 48 h, 1 μM DBT): 2224 ± 329 ng/mL | Interleukin 1 beta secreted ([2]; donor F148, 48 h, 5 μM DBT): 483 ± 358 ng/mL | Interleukin 1 beta secreted ([2]; donor F148, 6 day, 0.1 μM DBT): 25 ± 0 ng/mL | Interleukin 1 beta secreted ([2]; donor F148, 6 day, 0.25 μM DBT): 25 ± 1 ng/mL | Interleukin 1 beta secreted ([2]; donor F148, 6 day, 0.5 μM DBT): 6 ± 0 ng/mL | Interleukin 1 beta secreted ([2]; donor F154, 24 h, 0.05 μM DBT): 5.056 ± 0.273 ng/mL | Interleukin 1 beta secreted ([2]; donor F154, 24 h, 0.1 μM DBT): 4.568 ± 0.168 ng/mL | Interleukin 1 beta secreted ([2]; donor F154, 24 h, 0.25 μM DBT): 1.383 ± 0.123 ng/mL | Interleukin 1 beta secreted ([2]; donor F154, 24 h, 0.5 μM DBT): 0.765 ± 0.084 ng/mL | Interleukin 1 beta secreted ([2]; donor F154, 24 h, 1 μM DBT): 0.38 ± 0.013 ng/mL | Interleukin 1 beta secreted ([2]; donor F154, 24 h, 2.5 μM DBT): 0.111 ± 0.067 ng/mL | Interleukin 1 beta secreted ([2]; donor F154, 48 h, 0.05 μM DBT): 4249 ± 294 ng/mL | Interleukin 1 beta secreted ([2]; donor F154, 48 h, 0.1 μM DBT): 4193 ± 556 ng/mL | Interleukin 1 beta secreted ([2]; donor F154, 48 h, 0.25 μM DBT): 1687 ± 42 ng/mL | Interleukin 1 beta secreted ([2]; donor F154, 48 h, 0.5 μM DBT): 1036 ± 128 ng/mL | Interleukin 1 beta secreted ([2]; donor F154, 48 h, 1 μM DBT): 1325 ± 72 ng/mL | Interleukin 1 beta secreted ([2]; donor F154, 48 h, 2.5 μM DBT): 378 ± 61 ng/mL | Interleukin 1 beta secreted ([2]; donor F154, 48 h, 5 μM DBT): 193 ± 0 ng/mL | Interleukin 1 beta secreted ([2]; donor F154, 6 day, 0.05 μM DBT): 3507 ± 155 ng/mL | Interleukin 1 beta secreted ([2]; donor F154, 6 day, 0.1 μM DBT): 3300 ± 114 ng/mL | Interleukin 1 beta secreted ([2]; donor F154, 6 day, 0.25 μM DBT): 3816 ± 464 ng/mL | Interleukin 1 beta secreted ([2]; donor F154, 6 day, 0.5 μM DBT): 2056 ± 114 ng/mL | Interleukin 1 beta secreted ([2]; donor F154, 6 day, 1 μM DBT): 2531 ± 464 ng/mL | Interleukin 1 beta secreted ([2]; donor F154, 6 day, 2.5 μM DBT): 586 ± 179 ng/mL | Interleukin 1 beta secreted ([2]; donor F154, 6 day, 5 μM DBT): 118 ± 146 ng/mL | Interleukin 1 beta secreted ([2]; donor F159, 24 h, 0.05 μM DBT): 2.812 ± 0.15 ng/mL | fold increase in IL-1β secretion ([2]; donor F159, 24 h, 0.05 μM DBT): 1.7 fold | Interleukin 1 beta secreted ([2]; donor F159, 24 h, 0.1 μM DBT): 6.376 ± 0.233 ng/mL | fold increase in IL-1β secretion ([2]; donor F159, 24 h, 0.1 μM DBT): 3.8 fold | Interleukin 1 beta secreted ([2]; donor F159, 24 h, 0.25 μM DBT): 5.803 ± 0.15 ng/mL | fold increase in IL-1β secretion ([2]; donor F159, 24 h, 0.25 μM DBT): 3.4 fold | Interleukin 1 beta secreted ([2]; donor F159, 24 h, 0.5 μM DBT): 1.667 ± 0.112 ng/mL | Interleukin 1 beta secreted ([2]; donor F159, 24 h, 1 μM DBT): 0.812 ± 0.065 ng/mL | Interleukin 1 beta secreted ([2]; donor F159, 48 h, 0.05 μM DBT): 1034 ± 299 ng/mL | Interleukin 1 beta secreted ([2]; donor F159, 48 h, 0.1 μM DBT): 1211 ± 71 ng/mL | Interleukin 1 beta secreted ([2]; donor F159, 48 h, 0.25 μM DBT): 1243 ± 192 ng/mL | Interleukin 1 beta secreted ([2]; donor F159, 48 h, 0.5 μM DBT): 1099 ± 93 ng/mL | Interleukin 1 beta secreted ([2]; donor F159, 48 h, 1 μM DBT): 1246 ± 9 ng/mL | Interleukin 1 beta secreted ([2]; donor F159, 48 h, 2.5 μM DBT): 532 ± 101 ng/mL | Interleukin 1 beta secreted ([2]; donor F159, 48 h, 5 μM DBT): 565 ± 15 ng/mL | Interleukin 1 beta secreted ([2]; donor F159, 6 day, 0.05 μM DBT): 210 ± 62 ng/mL | Interleukin 1 beta secreted ([2]; donor F159, 6 day, 0.1 μM DBT): 236 ± 10 ng/mL | Interleukin 1 beta secreted ([2]; donor F159, 6 day, 0.25 μM DBT): 507 ± 21 ng/mL | Interleukin 1 beta secreted ([2]; donor F159, 6 day, 0.5 μM DBT): 229 ± 7 ng/mL | Interleukin 1 beta secreted ([2]; donor F159, 6 day, 1 μM DBT): 256 ± 12 ng/mL | Interleukin 1 beta secreted ([2]; donor F159, 6 day, 2.5 μM DBT): 52 ± 1 ng/mL | Interleukin 1 beta secreted ([2]; donor F159, 6 day, 5 μM DBT): 51 ± 9 ng/mL | Interleukin 1 beta secreted ([2]; donor F173, 24 h, 0.05 μM DBT): 7.072 ± 0.935 ng/mL | Interleukin 1 beta secreted ([2]; donor F173, 24 h, 0.1 μM DBT): 8.1 ± 0.822 ng/mL | Interleukin 1 beta secreted ([2]; donor F173, 24 h, 0.25 μM DBT): 4.443 ± 0.405 ng/mL | Interleukin 1 beta secreted ([2]; donor F173, 24 h, 0.5 μM DBT): 20.063 ± 1.077 ng/mL | Interleukin 1 beta secreted ([2]; donor F173, 24 h, 1 μM DBT): 9.989 ± 0.155 ng/mL | Interleukin 1 beta secreted ([2]; donor F173, 24 h, 2.5 μM DBT): 3.813 ± 0.058 ng/mL | Interleukin 1 beta secreted ([2]; donor F173, 24 h, 5 μM DBT): 2.517 ± 0.073 ng/mL | Interleukin 1 beta secreted ([2]; donor F173, 48 h, 0.05 μM DBT): 614 ± 63 ng/mL | Interleukin 1 beta secreted ([2]; donor F173, 48 h, 0.1 μM DBT): 500 ± 41 ng/mL | Interleukin 1 beta secreted ([2]; donor F173, 48 h, 0.25 μM DBT): 425 ± 20 ng/mL | Interleukin 1 beta secreted ([2]; donor F173, 48 h, 0.5 μM DBT): 745 ± 36 ng/mL | Interleukin 1 beta secreted ([2]; donor F173, 48 h, 1 μM DBT): 2064 ± 194 ng/mL | Interleukin 1 beta secreted ([2]; donor F173, 48 h, 2.5 μM DBT): 591 ± 32 ng/mL | Interleukin 1 beta secreted ([2]; donor F173, 48 h, 5 μM DBT): 478 ± 32 ng/mL | Interleukin 1 beta secreted ([2]; donor F173, 6 day, 0.05 μM DBT): 465 ± 151 ng/mL | Interleukin 1 beta secreted ([2]; donor F173, 6 day, 0.1 μM DBT): 398 ± 28 ng/mL | Interleukin 1 beta secreted ([2]; donor F173, 6 day, 0.25 μM DBT): 453 ± 16 ng/mL | Interleukin 1 beta secreted ([2]; donor F173, 6 day, 0.5 μM DBT): 932 ± 8 ng/mL | Interleukin 1 beta secreted ([2]; donor F173, 6 day, 1 μM DBT): 690 ± 15 ng/mL | Interleukin 1 beta secreted ([2]; donor F173, 6 day, 2.5 μM DBT): 181 ± 8 ng/mL | Interleukin 1 beta secreted ([2]; donor F173, 6 day, 5 μM DBT): 145 ± 2 ng/mL
